Measured values collected from several papers.
Protocols differ between the studies behind these lines.
Target: Serine/threonine-protein kinase Sgk1 (SGK1, Homo sapiens, UniProt O00141)
Residues used in one study (O00141 1-431): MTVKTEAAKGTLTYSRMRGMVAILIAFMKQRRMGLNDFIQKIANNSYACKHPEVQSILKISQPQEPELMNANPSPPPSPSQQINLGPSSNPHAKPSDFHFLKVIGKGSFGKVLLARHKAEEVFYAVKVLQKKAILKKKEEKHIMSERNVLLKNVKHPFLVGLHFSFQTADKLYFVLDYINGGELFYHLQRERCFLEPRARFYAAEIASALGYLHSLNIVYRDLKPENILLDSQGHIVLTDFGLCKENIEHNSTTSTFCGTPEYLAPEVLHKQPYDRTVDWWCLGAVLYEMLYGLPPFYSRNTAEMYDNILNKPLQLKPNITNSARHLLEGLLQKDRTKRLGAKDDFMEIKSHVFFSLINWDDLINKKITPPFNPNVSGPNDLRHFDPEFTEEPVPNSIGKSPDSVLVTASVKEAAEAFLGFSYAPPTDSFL

Structure (SMILES) | test | conditions | measurement | value
Cn1cc(-c2cc(F)cc(N3CCn4c(cc5c4CCCC5)C3=O)c2CO)cc(Nc2ccc(N3CCN(C4COC4)CC3)cn2)c1=O | enzyme activity, inhibitor | 0.1 µM | inhibition | 13%
Nc1ncc(-c2nc(N3CCOCC3)nc(N3CCOCC3)n2)c(C(F)F)n1 | binding, competition with immobilised ligand | 10 µM | remaining binding | 77%
N#CC1(c2ccccn2)CCN(Cc2cc(C(=O)O)c(=O)n3ccccc23)CC1 | cell-free assay, competition with immobilised ligand | 1 µM | remaining binding | 87%
COc1ncccc1-c1cnn2ccc(N3CCN(C(=O)OC(C)C)CC3)nc12 | binding, competition with immobilised ligand | 1 µM | remaining binding | 100%
O=c1[nH]c2ccccc2n1C1CCN(Cc2ccc(-c3[nH]c4cc5ncnc5cc4nc3-c3ccccc3)cc2)CC1 | cell-free assay | 0.5 µM | remaining signal | 102%
C#Cc1n[nH]c2c(-c3cn(C(C)c4ccccn4)c(=O)[nH]c3=O)cc(F)cc12 (stereo not drawn) | enzyme activity, inhibitor | 1 µM | inhibition | 0%
CC(C)(C)c1cc(C=C(C#N)C#N)cc(Br)c1O | enzyme activity, inhibitor | 0.5 µM | remaining activity | 95.3%
Cn1cncc1[C@@](O)(COc1ccc(C#N)cc1-c1ccc(OC(F)(F)F)cc1)c1ccc(C#N)cc1 | cell-free assay, competition with immobilised ligand | 1 µM | remaining binding | 100%
Cn1cc(-c2cccc(N3CCc4c(sc5c4CC(C)(C)C5)C3=O)c2CO)cc(Nc2ccncn2)c1=O | enzyme activity, inhibitor | 1 µM | inhibition | -11%
